The record followed here is ChEMBL document CHEMBL3853334, “Brain penetrant liver X receptor (LXR) modulators based on a 2,4,5,6-tetrahydropyrrolo[3,4-c]pyrazole core” (Bioorg Med Chem Lett, 2016).

Data set [1] can be described thus: Half life in rat liver microsomes. The class given is ADME.
A short description of data set [2]: Half life in human liver microsomes. It is filed as ADME.
Data set [3] addresses Cytochrome P450 2C9 (Homo sapiens, UniProt P11712). The experiment in a line: Inhibition of CYP2C9 (unknown origin).
In data set [4] the target is Cytochrome P450 2D6 (Homo sapiens, UniProt P10635). The experiment in a line: Inhibition of CYP2D6 (unknown origin).
Cytochrome P450 2D6, sequence (P10635 whole entry): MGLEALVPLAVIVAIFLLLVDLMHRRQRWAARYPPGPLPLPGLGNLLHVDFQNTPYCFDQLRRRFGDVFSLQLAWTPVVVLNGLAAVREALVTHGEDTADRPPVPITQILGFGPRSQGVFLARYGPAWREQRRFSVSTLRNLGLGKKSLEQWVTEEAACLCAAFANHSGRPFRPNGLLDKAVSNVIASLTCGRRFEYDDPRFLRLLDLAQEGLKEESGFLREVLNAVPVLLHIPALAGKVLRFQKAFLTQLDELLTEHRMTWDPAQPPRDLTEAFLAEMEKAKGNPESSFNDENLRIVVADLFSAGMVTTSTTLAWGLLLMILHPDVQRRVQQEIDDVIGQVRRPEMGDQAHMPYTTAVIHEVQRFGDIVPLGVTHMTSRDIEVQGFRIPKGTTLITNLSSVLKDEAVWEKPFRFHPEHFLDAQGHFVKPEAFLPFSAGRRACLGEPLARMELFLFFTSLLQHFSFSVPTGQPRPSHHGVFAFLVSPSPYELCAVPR
The target of data set [5] is Cytochrome P450 3A4 (Homo sapiens, UniProt P08684). The experiment in a line: Inhibition of CYP3A4 (unknown origin).
Cytochrome P450 3A4, sequence (P08684 whole entry): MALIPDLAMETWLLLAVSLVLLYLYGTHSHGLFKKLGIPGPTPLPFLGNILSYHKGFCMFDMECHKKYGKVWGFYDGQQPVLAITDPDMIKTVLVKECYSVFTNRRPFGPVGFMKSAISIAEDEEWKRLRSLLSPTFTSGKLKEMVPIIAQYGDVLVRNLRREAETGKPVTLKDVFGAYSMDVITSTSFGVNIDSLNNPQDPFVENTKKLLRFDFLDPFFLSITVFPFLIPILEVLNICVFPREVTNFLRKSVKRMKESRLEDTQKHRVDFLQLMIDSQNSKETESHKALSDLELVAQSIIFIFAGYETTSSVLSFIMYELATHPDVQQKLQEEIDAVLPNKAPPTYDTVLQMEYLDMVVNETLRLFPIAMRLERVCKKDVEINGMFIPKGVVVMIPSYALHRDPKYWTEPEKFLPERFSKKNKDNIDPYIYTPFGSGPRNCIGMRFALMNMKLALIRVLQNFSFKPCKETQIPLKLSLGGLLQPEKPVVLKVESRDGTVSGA
Data set [6] is described as follows: Half life in mouse liver microsomes. It is filed as ADME.
A short description of data set [7]: Drug uptake in wild type C57BL mouse brain at 3 mg/kg, po measured after 4 hrs. The class given is ADME, organism-based. As to conditions: read-out: Drug uptake. A digest of the protocol:
(§1)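 Wild-type C57BL mice, single oral dose of 1 or 3 mg/kg. Plasma and brain drug levels were measured 4 h post-dose, and brain ABCA1 mRNA induction was compared with vehicle control.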

Data set [8] is described as follows: Plasma concentration in wild type C57BL mouse at 3 mg/kg, po measured after 4 hrs. The class given is ADME, organism-based. The procedure, abridged: as §1
Data set [9] is described as follows: Drug uptake in Sprague-Dawley rat brain at 5 mg/kg, po measured after 4 hrs. It is filed as ADME, organism-based. As to conditions: read-out: Drug uptake. A digest of the protocol: (§2)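 Male Sprague–Dawley rats, single oral dose of 5 mg/kg. Plasma and brain drug levels, plus brain ABCA1 mRNA, were measured 4 h after dosing.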
The nature of data set [10]: Plasma concentration in Sprague-Dawley rat at 5 mg/kg, po measured after 4 hrs. The class given is ADME, organism-based. The procedure, abridged:
as §2

Data set [11] can be described thus: Plasma concentration in Sprague-Dawley rat at 1 mg/kg qd administered via oral gavage for 5 days measured 4 hrs post last dose. The class given is ADME, organism-based. The procedure, abridged: (§3)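 Sprague–Dawley rats, oral dosing once daily for 5 days at 1, 3 or 10 mg/kg/day, with a reference LXR agonist at 30 mg/kg in the same study. Drug levels were measured in plasma and brain. Brain ABCA1 mRNA was also measured, along with Aβ1–40 and Aβ1–42 in cerebrum and CSF.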

The nature of data set [12]: Drug uptake in Sprague-Dawley rat brain at 3 mg/kg qd administered via oral gavage for 5 days measured 4 hrs post last dose. It is filed as ADME, organism-based. As to conditions: read-out: Drug uptake. The procedure, abridged:
as §3

The nature of data set [13]: Plasma concentration in Sprague-Dawley rat at 10 mg/kg qd administered via oral gavage for 5 days measured 4 hrs post last dose. It is filed as ADME, organism-based. The procedure, abridged:
as §3

Data set [14] can be described thus: Drug uptake in Sprague-Dawley rat brain at 1 mg/kg qd administered via oral gavage for 5 days measured 4 hrs post last dose. The class given is ADME, organism-based. Conditions: read-out: Drug uptake. The procedure, abridged: as §3
Data set [15] in a line: Plasma concentration in Sprague-Dawley rat at 3 mg/kg qd administered via oral gavage for 5 days measured 4 hrs post last dose. It is filed as ADME, organism-based. A digest of the protocol:
as §3

Data set [16] in a line: Drug uptake in Sprague-Dawley rat brain at 10 mg/kg qd administered via oral gavage for 5 days measured 4 hrs post last dose. As to conditions: read-out: Drug uptake. The class given is ADME, organism-based. The procedure, abridged:
as §3

The nature of data set [17]: Plasma concentration in wild type C57BL mouse at 1 mg/kg, po measured after 4 hrs. It is filed as ADME, organism-based. The procedure, abridged:
as §1

The nature of data set [18]: Drug uptake in wild type C57BL mouse brain at 1 mg/kg, po measured after 4 hrs. The class given is ADME, organism-based. As to conditions: read-out: Drug uptake. The procedure, abridged:
as §1

Data set [19] concerns Rattus norvegicus. The experiment in a line: Induction of ABCA1 mRNA expression in Sprague-Dawley rat brain at 30 mg/kg qd administered via oral gavage for 5 days measured 4 hrs post last dose relative to control. The class given is functional.
The nature of data set [20]: Plasma concentration in Sprague-Dawley rat at 30 mg/kg qd administered via oral gavage for 5 days measured 4 hrs post last dose. The class given is ADME, organism-based. The procedure, abridged: as §3
Data set [21] can be described thus: Drug uptake in Sprague-Dawley rat brain at 30 mg/kg qd administered via oral gavage for 5 days measured 4 hrs post last dose. It is filed as ADME, organism-based. Conditions: read-out: Drug uptake. The procedure, abridged: as §3
A short description of data set [22]: Drug uptake in wild type C57BL mouse brain at 30 mg/kg, po measured after 4 hrs. The class given is ADME, organism-based. Conditions: read-out: Drug uptake.
Data set [23] is described as follows: Plasma concentration in wild type C57BL mouse at 30 mg/kg, po measured after 4 hrs. It is filed as ADME, organism-based.

Cytochrome P450 2C9, sequence (P11712 whole entry): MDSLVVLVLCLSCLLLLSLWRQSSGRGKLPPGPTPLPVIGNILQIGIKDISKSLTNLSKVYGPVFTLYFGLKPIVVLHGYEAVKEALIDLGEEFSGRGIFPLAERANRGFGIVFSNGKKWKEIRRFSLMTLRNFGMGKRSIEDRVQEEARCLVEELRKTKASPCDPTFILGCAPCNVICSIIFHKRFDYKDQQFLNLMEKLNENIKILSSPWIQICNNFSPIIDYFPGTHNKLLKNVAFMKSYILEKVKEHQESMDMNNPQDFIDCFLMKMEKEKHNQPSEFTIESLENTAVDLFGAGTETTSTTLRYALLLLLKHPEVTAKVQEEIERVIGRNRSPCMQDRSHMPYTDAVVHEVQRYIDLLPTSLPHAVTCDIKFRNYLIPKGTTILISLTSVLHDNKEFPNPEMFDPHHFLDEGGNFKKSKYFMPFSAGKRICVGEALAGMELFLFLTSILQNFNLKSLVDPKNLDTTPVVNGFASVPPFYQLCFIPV

For the compound `CC(C)[C@@H]1CN(c2ccc(CO)c(S(C)(=O)=O)c2)CCN1c1ncc(CO)c(C(F)(F)F)n1`, the values for the half-life in data set [1] and in [2] were 1.15 h and 0.717 h, respectively.

`COc1ncnc(N2Cc3cn(-c4cccc(S(C)(=O)=O)c4)nc3[C@H]2C(C)C)c1F`: the IC50 in data set [3] amounted to 1.44 µM; in data set [4], 27 µM; in [5], 2.5 µM. Besides, the half-life in [1] and in data set [2] was more than 1 h in each case.

`COc1cc(N2Cc3cn(-c4cccc(S(C)(=O)=O)c4)nc3[C@H]2C(C)C)ccn1`: the IC50 in data set [3] was 5.63 µM; in data set [4], more than 30 µM; in data set [5], more than 30 µM. Besides, the half-life in data set [1], in data set [2] and in data set [6] was more than 1 h throughout.

Regarding `COc1cc(N2Cc3cn(-c4cccc(S(C)(=O)=O)c4)nc3[C@H]2C(C)C)nc(C)n1`, the half-maximal inhibitory concentration (IC50) was found to be 6.62 µM in data set [3], 5.37 µM in [4] and 12.9 µM in [5]. In data set [2], this compound showed a half-life of more than 1 h.

With `CC(C)[C@@H]1c2nn(-c3cccc(S(C)(=O)=O)c3)cc2CN1c1ncc(CO)c(C(F)(F)F)n1`, the IC50 in data set [3] was 0.373 µM; in data set [5], 3.05 µM. Further, the half-life is 3.12 h in data set [1] and more than 1 h in data set [2].

With `CC(C)[C@@H]1c2nn(-c3cccc(S(C)(=O)=O)c3)cc2CN1c1ccnc(C(F)(F)F)n1`, the concentration at 4 h in [7] was determined as 3150 nM; in data set [8] it was 2890 nM; in [9], 2060 nM; in [10] it was 1740 nM. The IC50 in [3] is 1.87 µM; in [4] it was 20.9 µM; in data set [5], 12.8 µM. Moreover, the half-life in [1], in data set [2] and in data set [6] was more than 1 h each time.

With `COc1cc(N2Cc3cn(-c4cccc(S(C)(=O)=O)c4)nc3[C@H]2C(C)(C)C)ccn1`, the concentration at 4 h was 187 nM in data set [11]; 1020 nM in data set [7]; 1560 nM in data set [12]; 1570 nM in data set [13]; 1080 nM in data set [8]; 641 nM in data set [14]. The concentration at 4 h in data set [15] amounted to 463 nM; in data set [16], 5040 nM; in [9], 2280 nM; in data set [10], 1220 nM. Besides, the IC50 is 8.3 µM in data set [3], 7.8 µM in data set [4] and more than 30 µM in data set [5]. In addition, the half-life in [1] is more than 1 h; in data set [2] it was more than 1 h; in [6], 1.1 h.

For the compound `COc1nc(C)cc(N2Cc3cn(-c4cccc(S(C)(=O)=O)c4)nc3[C@H]2C(C)C)n1`, the IC50 in [3] was determined as 5.75 µM; in [4], 24.2 µM. Besides, the half-life in data set [1], in [2] and in data set [6] was more than 1 h throughout. Besides, the concentration at 4 h in [17] was determined as 2 nM.

Consider `CC(C)[C@@H]1c2nn(-c3cccc(S(C)(=O)=O)c3)cc2CN1c1nccc(C(F)(F)F)n1`, for which the IC50 in data set [3] is 2.11 µM; in data set [4], 25.7 µM; in [5], more than 30 µM. For the same compound, the half-life in [1], in data set [2] and in data set [6] was more than 1 h in each case.

`CC(C)[C@@H]1c2nn(-c3cccc(S(C)(=O)=O)c3)cc2CN1c1cc(C(F)(F)F)ncn1`: the IC50 in data set [3] was 5.21 µM; in data set [4], more than 30 µM; in data set [5], more than 30 µM. Further, the half-life in data set [1] was more than 1 h; in [2], more than 1 h; in data set [6] it was 0.833 h.

In the case of `COc1ncc(F)c(N2Cc3cn(-c4cccc(S(C)(=O)=O)c4)nc3[C@H]2C(C)C)n1`, the figures for the IC50 in data set [3], in [4] and in data set [5] were 0.858 µM, 12.7 µM and 15.4 µM, respectively. Moreover, the half-life in data set [1] and in [2] was more than 1 h in each case. This compound returned a concentration at 4 h in data set [17] of 50 nM.

With `COc1cc(N2Cc3cn(-c4cccc(S(C)(=O)=O)c4)nc3[C@H]2C(C)C)cc(C)n1`, the figures for the IC50 in [3], in data set [4] and in [5] were 3.81 µM, 25.7 µM and more than 30 µM, respectively. For the same compound, the half-life in data set [6] was more than 0.367 h.

With `CC(C)[C@@H]1c2nn(-c3ccc(CO)c(S(C)(=O)=O)c3)cc2CN1c1ncc(CO)c(C(F)(F)F)n1`, the IC50 came to 0.493 µM in [3], 7.75 µM in [4] and 7.7 µM in data set [5]. Besides, the half-life in data set [1] and in data set [2] was more than 1 h in each case.

On to `Cc1nc(N2Cc3cn(-c4cccc(S(C)(=O)=O)c4)nc3[C@H]2C(C)C)cc(C(F)(F)F)n1`, for which the IC50 in [3] stood at 5.04 µM; in [4], 15.8 µM; in [5] it was 21.1 µM. Moreover, the half-life in data set [1], in data set [2] and in [6] was more than 1 h each time. In addition, the concentration at 4 h in data set [17] was found to be 143 nM; in data set [9] it was 825 nM; in data set [18], 212 nM; in data set [10], 423 nM.

For the compound `O=S(=O)(c1ccccc1)N(CC(F)(F)F)c1ccc(C(O)(C(F)(F)F)C(F)(F)F)cc1` [T091317], the “fold change (FC)” value in data set [19] was 5. Further, the concentration at 4 h in data set [20] was found to be 2800 nM; in [21] it was 5360 nM; in data set [22], 8050 nM; in [23], 3770 nM.
